For data set [1] the following is noted: cited from earlier work.
Data set [2] deals with T1, ERβ (Homo sapiens, UniProt Q92731). Put plainly: Luciferase reporter assay in Hs578T-ERβLuc cells. The data set is classed as cell-based. Particulars: for luciferase induction in Hs578T-ERβLuc (in words): b31: 10 nM DPN or PPT, 24 hr, cosmosiin up to 10 μM. In general terms: A reporter such as luciferase makes a cellular process visible.
For a further data set, the system named is ERα/β and ERβ/β dimers. As to the kind of experiment: BRET dimerization assays. It is filed as cell-based. The following applies: unpublished data. On the technique in general: BRET reads energy transfer from a luciferase to a nearby fluorophore.
The target in data set [3] is T2, ERα (Homo sapiens, UniProt P03372).
T2 sequence (P03372 1-595): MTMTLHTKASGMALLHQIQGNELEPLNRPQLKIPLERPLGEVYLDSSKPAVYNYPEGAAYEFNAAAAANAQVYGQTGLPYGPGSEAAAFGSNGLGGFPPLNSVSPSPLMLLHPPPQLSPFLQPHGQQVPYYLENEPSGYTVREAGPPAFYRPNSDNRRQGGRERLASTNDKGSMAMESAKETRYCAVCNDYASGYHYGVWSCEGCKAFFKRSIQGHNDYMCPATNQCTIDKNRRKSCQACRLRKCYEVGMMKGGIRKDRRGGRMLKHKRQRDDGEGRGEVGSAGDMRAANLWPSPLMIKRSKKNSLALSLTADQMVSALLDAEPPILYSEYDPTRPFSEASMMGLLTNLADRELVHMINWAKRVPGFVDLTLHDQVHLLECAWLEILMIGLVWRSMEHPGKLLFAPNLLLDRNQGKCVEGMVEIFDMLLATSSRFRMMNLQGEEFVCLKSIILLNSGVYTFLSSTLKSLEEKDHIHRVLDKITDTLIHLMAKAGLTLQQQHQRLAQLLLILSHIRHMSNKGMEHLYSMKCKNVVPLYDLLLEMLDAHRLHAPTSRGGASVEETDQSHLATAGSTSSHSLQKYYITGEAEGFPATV
Put plainly: Luciferase reporter assay in Hs578T-ERαLuc cells. Particulars: for luciferase induction in Hs578T-ERαLuc (in words): b31: 10 nM DPN or PPT, 24 hr. It is filed as cell-based.

The next data set has as its system FLuc reporter transcript. Put plainly: RT-PCR of firefly luciferase. The data set is classed as cell-based. The following applies: 1 μM cosmosiin vs 1 nM E2, 4 and 24 hr; both cell lines.
A further data set relates to ITGA6 (ERα target gene). Put plainly: qPCR of ERα target gene ITGA6 in Hs578T-ERα cells. The following applies: for ITGA6 expression in Hs578T-ERα cells at 1 μM: 1 μM ligand, 24 hr; for ITGA6 expression in Hs578T-ERα cells: ligand 24 hr, DPN 10 nM, liquiritigenin 100 nM. The data set is classed as cell-based. Summed up:
(§1)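 Cells were hormone-depleted for 3 days in phenol red-free DMEM/F12 + 10% charcoal-stripped FBS, split into 5% stripped serum, and induced with 50 ng/mL Dox for 48 hr. They were then treated with Dox plus test compound or 0.1% DMSO vehicle for 24 hr. Total RNA was extracted and assayed by qRT-PCR: ITGA6 in Hs578T-ERα cells, C3 and JAG1 in Hs578T-ERβ cells. There were three biological replicates, with two-tailed t-tests against control.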
For orientation: Real-time PCR tracks product formation cycle by cycle.

Data set [4] deals with T1, ERβ. As to the kind of experiment: Competitive ligand binding assay.
The subject of the next data set is JAG1 (ERβ target gene). Put plainly: qPCR of ERβ target gene JAG1 in Hs578T-ERβ cells. It is filed as cell-based. The following applies: for JAG1 repression in Hs578T-ERβ cells: 50 ng/mL Dox 48 hr, ligand 24 hr; for JAG1 repression compared to E2, DPN or 1 μM liquiritigenin: 100 nM liquiritigenin, 1 μM cosmosiin. Summed up:
as §1

For data set [5], the target named is T2, ERα. As to the kind of experiment: Competitive ligand binding assay. The following applies: read-out: IC50 ERα, unpublished data.
The next data set relates to C3 (ERβ target gene). Put plainly: qPCR of ERβ target gene C3 in Hs578T-ERβ cells. It is filed as cell-based. Particulars: 50 ng/mL Dox 48 hr, ligand 24 hr; cosmosiin 1 μM. Summed up:
as §1

Data set [6] concerns the target T2, ERα. The following applies: cited from earlier work.
Data set [7] has as its target T2, ERα. The following applies: cited from earlier work. The source holds these as a separate data set.
The target in data set [8] is T1, ERβ. The following applies: cited from earlier work.
The target in data set [9] is T2, ERα. Particulars: concentrations up to 2.5 μM; U2OS, HeLa or WAR5 prostate cancer cells transfected with ERα; cited from earlier work.
The target of data set [10] is T1, ERβ. Put plainly: pGL4.3xERE reporter in HEK293 cells transfected with full length ERβ. It is filed as cell-based. The following applies: 1 nM E2, 24 hr.
Another data set relates to T47D-KBLuc cells. Particulars: read-out: EC50, T47D-KBLuc cells; approximate; cited from earlier work.

Usually IC50 stands for the point on the concentration scale where inhibition reaches its midpoint. In general, EC50 refers to the concentration needed to bring the measured effect to its halfway point.

T1 sequence (Q92731 whole entry): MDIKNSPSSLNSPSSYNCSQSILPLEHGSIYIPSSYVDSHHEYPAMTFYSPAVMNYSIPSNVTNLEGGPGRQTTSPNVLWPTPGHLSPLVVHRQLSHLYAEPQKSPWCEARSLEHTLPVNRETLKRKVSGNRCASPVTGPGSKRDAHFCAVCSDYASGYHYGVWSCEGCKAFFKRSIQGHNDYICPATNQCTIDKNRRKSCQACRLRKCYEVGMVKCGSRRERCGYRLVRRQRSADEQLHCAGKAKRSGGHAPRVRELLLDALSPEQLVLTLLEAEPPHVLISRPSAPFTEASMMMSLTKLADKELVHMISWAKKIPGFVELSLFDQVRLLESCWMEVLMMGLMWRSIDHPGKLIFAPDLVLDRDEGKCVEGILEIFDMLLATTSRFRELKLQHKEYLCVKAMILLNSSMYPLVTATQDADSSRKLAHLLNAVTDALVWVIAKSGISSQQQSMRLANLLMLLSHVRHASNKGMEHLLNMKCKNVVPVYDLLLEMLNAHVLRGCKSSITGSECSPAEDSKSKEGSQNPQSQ

As for `C=Cc1cc(O)cc2nc(-c3ccc(O)c(F)c3)oc12` [ERB-041], in [1], the “efficacy in rheumatoid arthritis trial” value is “did not improve arthritis symptoms” and the “tolerability in rheumatoid arthritis trial” value was “well tolerated”.
On to `O=c1cc(-c2ccc(O)cc2)oc2cc(O[C@@H]3O[C@H](CO)[C@@H](O)[C@H](O)[C@H]3O)cc(O)c12` [Cosmosiin, apigenin 7-glucoside], for which the “luciferase induction in Hs578T-ERβLuc (in words)” value on ERβ [2] is given as “induced luciferase expression to a much greater extent than E2”. Besides, the “luciferase induction with ICI 182,780 co-treatment or without Dox” value on ERβ [2] (data not shown) is “did not induce luciferase expression in Dox-treated cells co-treated with ICI 182,780 or cells not treated with Dox”. Besides, the “ER dimer induction (BRET)” value in the data set with ERα/β and ERβ/β dimers is “selectively induces ERα/β and ERβ/β dimers”. For the same molecule, the “luciferase induction in Hs578T-ERαLuc (in words)” value at ERα [3] was “only slightly activated luciferase reporter expression”. Also, in the data set on FLuc reporter transcript, the “luciferase transcript level compared to E2” value is given as “did not induce luciferase expression to a greater extent than E2”. Besides, in the data set on ITGA6 (ERα target gene), the “ITGA6 expression in Hs578T-ERα cells at 1 μM” value is “ITGA6 expression was induced”. Further, the IC50 at ERβ [4] (read-out: IC50 ERβ, unpublished data) was determined as 3.3 µM. The “higher binding affinity for ERβ” value at ERβ [4] (unpublished data) came out at 3 fold. Moreover, in the data set on JAG1 (ERβ target gene), the “JAG1 repression in Hs578T-ERβ cells” value was “occurred to a similar degree” and the “JAG1 repression compared to E2, DPN or 1 μM liquiritigenin” value was “do not fully repress JAG1 expression”. In addition, the IC50 on ERα [5] stood at 15.9 µM. Further, the “C3 expression in Hs578T-ERβ cells” value with C3 (ERβ target gene) was “induced C3 expression at 1 μM, but not to the same extent as E2”.
As for `N#CC(Cc1ccc(O)cc1)c1ccc(O)cc1` (stereo not shown) [DPN, diarylpropionitrile], the “ITGA6 expression in Hs578T-ERα cells” value in the data set with ITGA6 (ERα target gene) is “did not fully activate its expression”. In the data set on JAG1 (ERβ target gene), the “JAG1 repression in Hs578T-ERβ cells” value is on record as “occurred to a similar degree”. The “C3 expression in Hs578T-ERβ cells” value in the data set with C3 (ERβ target gene) is given as “capable of inducing C3 expression to a comparable level as E2”.
`CCCc1c(-c2ccc(O)cc2)nn(-c2ccc(O)cc2)c1-c1ccc(O)cc1` [PPT, propyl pyrazole triol]: on ERβ [2], the EC50 stood at 26 nM, the “concentrations at which reporter is activated in Hs578T-ERβLuc” value is given as “greater than 100 nM” and the “luciferase induction in Hs578T-ERβLuc (in words)” value is recorded as “could not induce luciferase expression to the same extent as E2”. In addition, on ERα [3], the 50% effective concentration (EC50) came out at 0.016 nM and the “luciferase induction in Hs578T-ERαLuc (in words)” value is given as “selectively activated luciferase expression in Hs578T-ERαLuc”. Besides, the “selectivity for ERα (EC50 comparison)” value at ERα [3] (Hs578T-ERαLuc vs Hs578T-ERβLuc) is given as approximately 1000 fold. For the same molecule, on ERα [6], the “induction of estrogen responsive reporter, HELN-ERα cells” value is reported as “unable to induce an estrogen responsive reporter”. Moreover, the “higher binding affinity for ERα compared to ERβ” value at ERα [7] is reported as 400 fold. Moreover, the “ITGA6 expression in Hs578T-ERα cells” value in the data set on ITGA6 (ERα target gene) is on record as “up-regulated”. Also, the “induction of estrogen responsive reporter, HEC-1 cells + ERβ” value at ERβ [8] is recorded as “unable to induce an estrogen responsive reporter”. In addition, in the data set with JAG1 (ERβ target gene), the “JAG1 repression in Hs578T-ERβ cells” value was “had no effect on JAG1 repression”. Also, the “C3 expression in Hs578T-ERβ cells” value with C3 (ERβ target gene) is “slightly induced C3 expression compared to DMSO”.
For `O=C1C[C@@H](c2ccc(O)cc2)Oc2cc(O)ccc21` [Liquiritigenin, liquiritigenin], the “activation of ERα in transcriptional assays” value on ERα [9] was “minimal activation of ERα”. For the same molecule, in the data set on ITGA6 (ERα target gene), the “ITGA6 expression in Hs578T-ERα cells at 1 μM” value is reported as “ITGA6 expression was induced” and the “ITGA6 expression in Hs578T-ERα cells” value was “did not fully activate its expression”. Further, in the data set with JAG1 (ERβ target gene), the “JAG1 repression in Hs578T-ERβ cells” value is “occurred to a similar degree” and the “JAG1 repression compared to E2, DPN or 1 μM liquiritigenin” value was “do not fully repress JAG1 expression”. Besides, the “C3 expression in Hs578T-ERβ cells” value in the data set on C3 (ERβ target gene) was “capable of inducing C3 expression to a comparable level as E2”.
`C[C@]12CC[C@@H]3c4ccc(O)cc4CC[C@H]3[C@@H]1CC[C@@H]2O` [E2, 17β-estradiol]: the “induction of luciferase, HEK293 + ERβ” value at ERβ [10] is listed as 15 fold. Moreover, the “ITGA6 expression in Hs578T-ERα cells” value in the data set with ITGA6 (ERα target gene) is on record as “up-regulated”. Further, the “JAG1 repression in Hs578T-ERβ cells” value in the data set with JAG1 (ERβ target gene) was “occurred to a similar degree”. For the same molecule, in the data set on T47D-KBLuc cells, the EC50 is approximately 3 pM. In addition, the “C3 expression in Hs578T-ERβ cells” value with C3 (ERβ target gene) is listed as “up-regulated in Hs578T-ERβ cells”.

These data come from PMC3210412 (Biochemical pharmacology, 2011).
